Converted amounts (≈) assume the structure as drawn.
Legend:
[1] = target: CDK8/Cyclin C (Homo sapiens, UniProt P49336); assay: Inhibition of kinase tracer 236 binding to full length N terminal GST-tagged human CDK8 (1 to 464 end residues) /CycC ( 1 to 283 end residues) expressed in baculovirus expression system after 60 min by TR-FRET assay
Summary of the method: (§1)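 TR-FRET ligand displacement using 20 nM GST-CDK8/CycC or GST-CDK19/CycC, 20 nM Kinase Tracer 236 and Tb-anti-GST antibody. Buffer 25 mM HEPES, 10 mM MgCl₂, 2 mM DTT, 0.01% Tween-20. Incubated 60 min at rt.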

[2] = target: Cyclin-dependent kinase 8 (Homo sapiens, UniProt P49336); assay: Inhibition of CDK8 in human SW480 cells assessed as reduction in IFN-gamma induced STAT1 phosphorylation at Ser727 residues preincubated for 2 hrs followed by IFN-gamma addition measured after 1 hr by In-cell western assay; type: cell-based
Chain of Cyclin-dependent kinase 8 (P49336 whole entry): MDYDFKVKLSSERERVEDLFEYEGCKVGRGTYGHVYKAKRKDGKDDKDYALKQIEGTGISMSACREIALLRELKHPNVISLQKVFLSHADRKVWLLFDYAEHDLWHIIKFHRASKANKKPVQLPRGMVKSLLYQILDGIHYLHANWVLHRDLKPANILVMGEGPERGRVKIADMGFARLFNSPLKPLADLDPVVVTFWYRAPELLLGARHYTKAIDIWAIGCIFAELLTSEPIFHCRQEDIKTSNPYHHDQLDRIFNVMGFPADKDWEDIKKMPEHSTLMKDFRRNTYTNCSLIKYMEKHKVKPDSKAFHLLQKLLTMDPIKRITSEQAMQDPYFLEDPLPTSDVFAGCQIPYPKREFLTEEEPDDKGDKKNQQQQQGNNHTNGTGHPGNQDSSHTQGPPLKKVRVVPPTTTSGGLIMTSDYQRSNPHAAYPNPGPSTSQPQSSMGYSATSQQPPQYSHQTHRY
Summary of the method: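 SW480 cells kept in L-15 with 10% FBS at 37 °C and plated at 6000 cells/well overnight. Compound applied 2 h, then 10 ng/mL IFN-γ for 1 h. Cells fixed, permeabilized and blocked, then probed overnight at 4 °C with anti-pSTAT1 Ser727. IRDye 800CW secondary plus DRAQ5 for DNA, Odyssey imaging.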

[3] = target: CYP3A4 (Homo sapiens, UniProt P08684); assay: Time-dependent inhibition of CYP3A4 in human liver microsomes assessed as reduction in testosterone to 6beta-hydroxytestosterone conversion by measuring remaining activity at 30 uM preincubated for 60 mins followed by testosterone addition measured after 20 mins in presence of NADPH by UPLC analysis relative to control; type: ADME; details: probe testosterone (6beta-hydroxylation), read-out: Activity
Chain of CYP3A4 (P08684 whole entry): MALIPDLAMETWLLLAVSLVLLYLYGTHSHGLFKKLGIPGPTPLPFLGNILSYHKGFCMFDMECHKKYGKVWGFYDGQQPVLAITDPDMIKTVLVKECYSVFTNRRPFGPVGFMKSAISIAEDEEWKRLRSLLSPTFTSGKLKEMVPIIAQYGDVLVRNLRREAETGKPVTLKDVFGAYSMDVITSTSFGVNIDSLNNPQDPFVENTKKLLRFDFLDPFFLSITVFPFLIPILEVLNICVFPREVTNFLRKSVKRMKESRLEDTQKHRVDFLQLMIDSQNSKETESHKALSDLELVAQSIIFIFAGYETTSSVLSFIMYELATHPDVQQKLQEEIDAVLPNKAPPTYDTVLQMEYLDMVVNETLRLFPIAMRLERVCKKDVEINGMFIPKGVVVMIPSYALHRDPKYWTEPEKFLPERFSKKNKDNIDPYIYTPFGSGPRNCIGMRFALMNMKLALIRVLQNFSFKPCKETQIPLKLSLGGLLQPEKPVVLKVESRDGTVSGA
Summary of the method: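 Compound at 30 μM preincubated with human liver microsomes in phosphate buffer pH 7.4 at 37 °C for 0 or 60 min with an NADPH-generating system. Testosterone then added for 20 min, and 6β-hydroxytestosterone measured by UPLC. Activity expressed as % of DMSO control; % remaining taken after 60 min preincubation.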

[4] = Solubility of the compound at pH 6.8; type: physicochemical; details: buffer
Summary of the method: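 Compound added from DMSO solution to JP 2nd disintegration fluid (pH 6.8) and incubated. Precipitate removed by filtration, and filtrate concentration measured by plate reader or HPLC.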

[5] = target: Cyclin-C/Cyclin-dependent kinase 19 (Homo sapiens, UniProt Q9BWU1); assay: Inhibition of kinase tracer 236 binding to GST-tagged CDK19/CycC (unknown origin) after 60 min by TR-FRET assay; type: protein-complex assay; summary of the method: as §1
Chain of Cyclin-C/Cyclin-dependent kinase 19 (Q9BWU1 whole entry): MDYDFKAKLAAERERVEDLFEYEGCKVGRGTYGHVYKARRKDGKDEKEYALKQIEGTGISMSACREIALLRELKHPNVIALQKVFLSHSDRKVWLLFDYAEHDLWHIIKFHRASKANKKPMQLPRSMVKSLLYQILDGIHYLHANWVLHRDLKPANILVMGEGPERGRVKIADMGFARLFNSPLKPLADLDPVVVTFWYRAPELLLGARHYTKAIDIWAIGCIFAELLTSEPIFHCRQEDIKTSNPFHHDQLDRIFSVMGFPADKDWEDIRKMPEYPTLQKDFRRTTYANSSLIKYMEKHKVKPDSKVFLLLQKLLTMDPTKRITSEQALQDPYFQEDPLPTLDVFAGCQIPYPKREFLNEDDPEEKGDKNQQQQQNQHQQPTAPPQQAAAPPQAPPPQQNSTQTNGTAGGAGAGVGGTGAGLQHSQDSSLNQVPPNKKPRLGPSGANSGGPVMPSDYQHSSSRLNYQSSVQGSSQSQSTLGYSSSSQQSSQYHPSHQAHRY
Chain of Cyclin-C/Cyclin-dependent kinase 19 (P24863 whole entry, further chain): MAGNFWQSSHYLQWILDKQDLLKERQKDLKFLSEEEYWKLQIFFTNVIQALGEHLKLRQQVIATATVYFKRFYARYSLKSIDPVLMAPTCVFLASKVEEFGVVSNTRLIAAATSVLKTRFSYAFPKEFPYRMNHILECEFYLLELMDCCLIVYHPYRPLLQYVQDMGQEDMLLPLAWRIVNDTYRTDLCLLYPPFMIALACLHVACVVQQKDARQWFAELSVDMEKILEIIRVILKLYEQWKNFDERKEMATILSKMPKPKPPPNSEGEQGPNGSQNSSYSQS

[6] = test system: Plasma; assay: Drug level in mouse plasma treated with (E)-3-(4-(1-Methyl-1H-pyrazol-4-yl)pyridin-3-yl)-N-(4-(morpholinomethyl)phenyl)acrylamide at 1 mg/kg, po administered as cassette dose measured up to 8 hrs by LC/MS/MS analysis; type: ADME, organism-based; details: in vivo
Summary of the method: (§2)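 Cassette dosing to non-fasted mice, 1 mg/kg po (0–8 h). Plasma obtained from blood by centrifugation, deproteinized with acetonitrile, centrifuged, and the supernatant analysed by LC/MS/MS.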

[7] = Total clearance in mouse at 1 mg/kg, po administered as cassette dose measured up to 8 hrs by LC/MS/MS analysis; type: ADME, organism-based; details: in vivo
[8] = Cmax in mouse at 1 mg/kg, po administered as cassette dose measured up to 8 hrs by LC/MS/MS analysis; type: ADME, organism-based; parameters: dose 1 mg/kg, route oral; details: in vivo; summary of the method: as §2
[9] = AUC (0 to 8 hrs) in mouse at 1 mg/kg, po administered as cassette dose by LC/MS/MS analysis; type: ADME, organism-based; parameters: time < 8 hr, dose 1 mg/kg, route oral; details: in vivo; summary of the method: as §2
[10] = MRT in mouse at 1 mg/kg, po administered as cassette dose measured up to 8 hrs by LC/MS/MS analysis; type: ADME, organism-based; details: in vivo; summary of the method: as §2
[11] = Oral bioavailability in mouse at 1 mg/kg administered as cassette dose measured up to 8 hrs by LC/MS/MS analysis; type: ADME, organism-based; details: in vivo
Summary of the method: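 Bioavailability from mouse cassette dosing, 0.1 mg/kg iv and 1 mg/kg po, non-fasted animals. Plasma was deproteinized with acetonitrile and compound quantified by LC/MS/MS.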

[12] = test system: Liver; assay: Intrinsic clearance in human liver microsomes at 1 umol/L after 15 to 30 mins in presence of NADPH by LC/MS/MS analysis; type: ADME, microsome; details: 1 µM
Summary of the method: (§3)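 Human or mouse liver microsomes at 0.2 mg/mL protein in 50 mmol/L phosphate buffer pH 7.4 with 1 μmol/L compound. Reaction started with an NADPH-generating system and stopped at 15 and 30 min with acetonitrile. LC/MS/MS readout. Intrinsic clearance taken as initial metabolic velocity (slope of concentration-time) divided by compound concentration.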

[13] = test system: Liver; assay: Intrinsic clearance in mouse liver microsomes at 1 umol/L after 15 to 30 mins in presence of NADPH by LC/MS/MS analysis; type: ADME, microsome; details: 1 µM; summary of the method: as §3

Chain of CDK8/Cyclin C (P49336 whole entry): as the sequence (P49336 whole entry) above
Chain of CDK8/Cyclin C (P24863 whole entry, further chain): as the sequence (P24863 whole entry, further chain) above

SMILES	IC50 [1]	EC50 [2]	activity at 20 min, 30 µM [3]	other results
COc1ccc(-c2ccncc2/C=C/C(=O)Nc2ccc(CN3CCOCC3)cc2)s1	28 nM	97 nM		
Cn1cc(-c2ccncc2/C=C/C(=O)Nc2ccc3c(c2)CCN(CC(F)(F)F)C3)cn1	4.5 nM	7 nM	91%	solubility [4]: > 81 µg/mL
Cn1cc(-c2ccncc2CCC(=O)Nc2ccc(CN3CCOCC3)cc2)cn1	41 nM	95 nM	71%	IC50 [5]: 50 nM
Cn1cc(-c2ccncc2/C=C/C(=O)Nc2ccc(CN3CCOCC3=O)cc2)cn1				Drug metabolism [6]: Metabolite_Detected
O=C(/C=C/c1cnccc1-c1cnn(Cc2ccccc2)c1)Nc1ccc(CN2CCOCC2)cc1	4.5 nM	28 nM		CL/F [7]: 96.1 mL/min/kg; Cmax [8]: 15.7 ng/mL; AUC(0-t) at 8 h [9]: 26.9 ng·h/mL; MRT [10]: 1.2 h; bioavailability [11]: 15.5%; microsomal intrinsic clearance [12]: 78 µL/min/mg; intrinsic clearance [13]: 118 µL/min/mg
Cn1cc(-c2cc[n+]([O-])cc2/C=C/C(=O)Nc2ccc(CN3CCOCC3)cc2)cn1				Drug metabolism [6]: Metabolite_Detected
O=C(/C=C/c1cnccc1-c1cnn(C2CC2)c1)Nc1ccc2c(c1)CCN(CC(F)(F)F)C2	7.1 nM	14 nM	88%	solubility [4]: 3.9 µg/mL (≈ 8.34 µM)
O=C(/C=C/c1cncc(F)c1-c1cnn(C2CC2)c1)Nc1ccc(CN2CCOCC2)cc1	6.5 nM	2.3 nM	46%	
Cn1cc(-c2ccncc2/C=C/C(=O)Nc2ccc(CN3C4CCC3COC4)cc2)cn1	6.3 nM	17 nM	99%	
Cn1cc(-c2ccncc2/C=C/C(=O)Nc2ccc3c(c2)CN(CC(F)(F)F)CC3)cn1	3.2 nM	8.4 nM	22%	solubility [4]: 8.9 µg/mL (≈ 20.2 µM)
Cn1cc(-c2ccncc2/C=C/C(=O)Nc2ccc(CNCCO)cc2)cn1				Drug metabolism [6]: Metabolite_Detected
Cn1cc(-c2ccncc2/C=C/C(N)=O)cn1	> 10000 nM	> 10000 nM		
O=C(/C=C/c1cnccc1-c1ccc2[nH]cnc2c1)Nc1ccc(CN2CCOCC2)cc1	1.5 nM	10 nM		
COc1ncc(-c2ccncc2/C=C/C(=O)Nc2ccc(CN3CCOCC3)cc2)s1	8.1 nM	12 nM		
NC(=O)c1ccc(-c2ccncc2/C=C/C(=O)Nc2ccc(CN3CCOCC3)cc2)s1	8.3 nM	690 nM		
O=C(/C=C/c1cnccc1-c1cnn(C2CC2)c1)Nc1ccc(CN2CC3CC(C2)O3)cc1	6.7 nM	5.5 nM	108%	solubility [4]: 60 µg/mL (≈ 136 µM)
Cn1cnc2cc(-c3ccncc3/C=C/C(=O)Nc3ccc(CN4CCOCC4)cc3)ccc21	4800 nM	> 10000 nM		
Cn1cnc2ccc(-c3ccncc3/C=C/C(=O)Nc3ccc(CN4CCOCC4)cc3)cc21	2.5 nM	2.4 nM		
O=C(CCc1cnccc1-c1cnn(C2CC2)c1)Nc1ccc(CN2CCOCC2)cc1	29 nM	130 nM	59%	IC50 [5]: 41 nM

More lines, main results first:

IC50 [1]	EC50 [2]	activity at 20 min, 30 µM [3]	SMILES	other results
51 nM	110 nM	97%	Cn1cc(-c2ccncc2/C=C/C(=O)Nc2ccccc2)cn1	solubility [4]: 26 µg/mL (≈ 85.4 µM)
27 nM	110 nM		O=C(/C=C/c1cnccc1-c1cnsc1)Nc1ccc(CN2CCOCC2)cc1	
6.2 nM	17 nM	69%	Cn1cc(-c2ccncc2/C=C/C(=O)Nc2ccc(CN3CCC(F)(F)C3)cc2)cn1	solubility [4]: 33 µg/mL (≈ 77.9 µM)
6.4 nM	11 nM	54%	O=C(/C=C/c1cnccc1-c1cnn(C2CC2)c1)Nc1ccc(CN2CCOCC2)cc1	IC50 [5]: 7.6 nM; CL/F [7]: 25.4 mL/min/kg; Cmax [8]: 208 ng/mL; AUC(0-t) at 8 h [9]: 340 ng·h/mL; MRT [10]: 1.5 h; bioavailability [11]: 51.2%; microsomal intrinsic clearance [12]: 25 µL/min/mg; intrinsic clearance [13]: 64 µL/min/mg
41 nM	140 nM		O=C(/C=C/c1cnccc1-c1cncs1)Nc1ccc(CN2CCOCC2)cc1	
28 nM	150 nM		O=C(/C=C/c1cnccc1-c1cnn(CC(F)(F)F)c1)Nc1ccc(CN2CCOCC2)cc1	
6.4 to 24 nM	11 to 50 nM		O=C(/C=C/c1cnccc1-c1cnn(C(F)F)c1)Nc1ccc(CN2CCOCC2)cc1	
> 10000 nM	> 10000 nM	89%	Cn1cc(-c2ccnc(O)c2/C=C/C(=O)Nc2ccc(CN3CCOCC3)cc2)cn1	
11 nM	84 nM	98%	Cn1cc(-c2ccncc2/C=C/C(=O)Nc2ccc(CN3CC(F)(F)C3)cc2)cn1	solubility [4]: 44 µg/mL (≈ 107 µM)
6.7 nM	16 nM	84%	CC1CN(Cc2ccc(NC(=O)/C=C/c3cnccc3-c3cnn(C)c3)cc2)CCO1 (stereo unspecified)	
5.2 nM	3.6 nM	60%	Cn1cc(-c2c(F)cncc2/C=C/C(=O)Nc2ccc(CN3CCOCC3)cc2)cn1	
16 nM	19 nM	100%	Cn1cc(-c2ccncc2/C=C/C(=O)Nc2ccc(CN3CC4CC3CO4)cc2)cn1 (stereo unspecified)	solubility [4]: > 82 µg/mL
0.54 to 80 nM	21 to 370 nM		O=C(/C=C/c1cnccc1-c1cn[nH]c1)Nc1ccc(CN2CCOCC2)cc1	IC50 [5]: 100 nM; microsomal intrinsic clearance [12]: 5.1 µL/min/mg; intrinsic clearance [13]: 6.7 µL/min/mg; Drug metabolism [6]: Metabolite_Detected
990 nM	1300 nM		Cn1cc(-c2cc(N)ncc2/C=C/C(=O)Nc2ccc(CN3CCOCC3)cc2)cn1	
9.6 nM	3.1 nM	101%	O=C(/C=C/c1cnccc1-c1cnn(C2CC2)c1)Nc1ccc(CN2CC3CC2CO3)cc1 (stereo unspecified)	solubility [4]: > 92 µg/mL
20 nM	27 nM	59%	CC1COCCN1Cc1ccc(NC(=O)/C=C/c2cnccc2-c2cnn(C)c2)cc1 (stereo unspecified)	solubility [4]: > 75 µg/mL
